Results published in ChEMBL document CHEMBL5058577, “EUbOPEN Chemogenomics Library 2 (Multiplex)” (2022).

System: U2OS
Experiment: Multiplex assay against U2OS
Type: toxicity, cell-based
Details: human
In short: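 Values for tubulin, mitochondrial-mass and membrane-permeability phenotypes are per cents of cells with healthy nuclei. These cells were identified by CellPathfinder machine-learning gating of live cells that had been stained at seeding with Hoechst33342, BioTracker Green Microtubule Cytoskeleton Dye, MitoTracker Red and Annexin V Alexa Fluor 680 and imaged on a CQ1 microscope at 37°C and 5% CO2 after compound addition. The gating first set Hoechst high-intensity objects apart from normal cells, then split normal cells into healthy, pyknosed or fragmented nuclei, and pyknosed cells into mitotic or apoptotic.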

[1] = 12 h, 1 µM, compound concentration 1 uM, replicate 1
[2] = 12 h, 1 µM, compound concentration 1 uM, replicate 2
[3] = 12 h, 10 µM, compound concentration 10 uM, replicate 1
[4] = 12 h, 10 µM, compound concentration 10 uM, replicate 2
[5] = 24 h, 1 µM, compound concentration 1 uM, replicate 1
[6] = 24 h, 1 µM, compound concentration 1 uM, replicate 2
[7] = 24 h, 10 µM, compound concentration 10 uM, replicate 1
[8] = 24 h, 10 µM, compound concentration 10 uM, replicate 2
[9] = 48 h, 1 µM, compound concentration 1 uM, replicate 1
[10] = 48 h, 1 µM, compound concentration 1 uM, replicate 2
[11] = 48 h, 10 µM, compound concentration 10 uM, replicate 1
[12] = 48 h, 10 µM, compound concentration 10 uM, replicate 2

Cc1cc(=O)n(C)c2cc(N3C(=O)CC[C@H](NS(=O)(=O)CC(C)C)[C@H]3c3ccc(Cl)cc3)ccc12
Population Apoptotic (%) [1]: 87%
Population Fragmented Nuclei (%) [1]: 24%
Population Healthy Nuclei (%) [1]: 66%
Population Hoechst High Intensity Objects (%) [1]: 3%
Population Membrane Permeable-Phenotype (%) [1]: 3%
Population Mitochondria Different-Phenotype (%) [1]: 1%
Population Mitotic Cells (%) [1]: 12%
Population Normal (%) [1]: 96%
Population Pyknosed Nuclei (%) [1]: 9%
Population Tubulin-Different-Phenotype (%) [1]: 1%
Total Cell Count [1]: 263
Population Apoptotic (%) [2]: 63%
Population Fragmented Nuclei (%) [2]: 21%
Population Healthy Nuclei (%) [2]: 68%
Population Hoechst High Intensity Objects (%) [2]: 1%
Population Membrane Permeable-Phenotype (%) [2]: 2%
Population Mitochondria Different-Phenotype (%) [2]: 2%
Population Mitotic Cells (%) [2]: 36%
Population Normal (%) [2]: 98%
Population Pyknosed Nuclei (%) [2]: 10%
Total Cell Count [2]: 110
Population Apoptotic (%) [3]: 57%
Population Fragmented Nuclei (%) [3]: 21%
Population Healthy Nuclei (%) [3]: 55%
Population Hoechst High Intensity Objects (%) [3]: 5%
Population Membrane Permeable-Phenotype (%) [3]: 63%
Population Mitochondria Different-Phenotype (%) [3]: 44%
Population Mitotic Cells (%) [3]: 42%
Population Normal (%) [3]: 94%
Population Pyknosed Nuclei (%) [3]: 23%
Population Tubulin-Different-Phenotype (%) [3]: 65%
Total Cell Count [3]: 240
Population Fragmented Nuclei (%) [4]: 16%
Population Healthy Nuclei (%) [4]: 60%
Population Hoechst High Intensity Objects (%) [4]: 3%
Population Membrane Permeable-Phenotype (%) [4]: 35%
Population Mitochondria Different-Phenotype (%) [4]: 68%
Population Normal (%) [4]: 96%
Population Tubulin-Different-Phenotype (%) [4]: 60%
Total Cell Count [4]: 83
Population Apoptotic (%) [5]: 74%
Population Fragmented Nuclei (%) [5]: 20%
Population Healthy Nuclei (%) [5]: 68%
Population Hoechst High Intensity Objects (%) [5]: 3%
Population Membrane Permeable-Phenotype (%) [5]: 6%
Population Mitochondria Different-Phenotype (%) [5]: 3%
Population Mitotic Cells (%) [5]: 25%
Population Normal (%) [5]: 96%
Population Pyknosed Nuclei (%) [5]: 11%
Population Tubulin-Different-Phenotype (%) [5]: 4%
Total Cell Count [5]: 322
Population Apoptotic (%) [6]: 82%
Population Fragmented Nuclei (%) [6]: 18%
Population Healthy Nuclei (%) [6]: 69%
Population Hoechst High Intensity Objects (%) [6]: 1%
Population Membrane Permeable-Phenotype (%) [6]: 9%
Population Mitochondria Different-Phenotype (%) [6]: 2%
Population Mitotic Cells (%) [6]: 17%
Population Normal (%) [6]: 98%
Population Tubulin-Different-Phenotype (%) [6]: 6%
Total Cell Count [6]: 146
Population Apoptotic (%) [7]: 71%
Population Fragmented Nuclei (%) [7]: 20%
Population Healthy Nuclei (%) [7]: 56%
Population Hoechst High Intensity Objects (%) [7]: 5%
Population Membrane Permeable-Phenotype (%) [7]: 25%
Population Mitochondria Different-Phenotype (%) [7]: 40%
Population Mitotic Cells (%) [7]: 28%
Population Normal (%) [7]: 94%
Population Pyknosed Nuclei (%) [7]: 23%
Population Tubulin-Different-Phenotype (%) [7]: 28%
Total Cell Count [7]: 262
Population Apoptotic (%) [8]: 81%
Population Fragmented Nuclei (%) [8]: 26%
Population Healthy Nuclei (%) [8]: 62%
Population Hoechst High Intensity Objects (%) [8]: 2%
Population Membrane Permeable-Phenotype (%) [8]: 36%
Population Mitochondria Different-Phenotype (%) [8]: 59%
Population Mitotic Cells (%) [8]: 18%
Population Normal (%) [8]: 97%
Population Pyknosed Nuclei (%) [8]: 10%
Population Tubulin-Different-Phenotype (%) [8]: 50%
Total Cell Count [8]: 108
Population Apoptotic (%) [9]: 77%
Population Fragmented Nuclei (%) [9]: 14%
Population Healthy Nuclei (%) [9]: 73%
Population Hoechst High Intensity Objects (%) [9]: 1%
Population Membrane Permeable-Phenotype (%) [9]: 4%
Population Mitochondria Different-Phenotype (%) [9]: 3%
Population Mitotic Cells (%) [9]: 22%
Population Normal (%) [9]: 98%
Population Pyknosed Nuclei (%) [9]: 11%
Population Tubulin-Different-Phenotype (%) [9]: 2%
Total Cell Count [9]: 508
Population Apoptotic (%) [10]: 95%
Population Fragmented Nuclei (%) [10]: 15%
Population Membrane Permeable-Phenotype (%) [10]: 6%
Population Mitochondria Different-Phenotype (%) [10]: 5%
Population Mitotic Cells (%) [10]: 5%
Population Pyknosed Nuclei (%) [10]: 10%
Population Tubulin-Different-Phenotype (%) [10]: 4%
Total Cell Count [10]: 199
Population Apoptotic (%) [11]: 84%
Population Fragmented Nuclei (%) [11]: 25%
Population Healthy Nuclei (%) [11]: 51%
Population Hoechst High Intensity Objects (%) [11]: 6%
Population Membrane Permeable-Phenotype (%) [11]: 15%
Population Mitochondria Different-Phenotype (%) [11]: 15%
Population Mitotic Cells (%) [11]: 15%
Population Normal (%) [11]: 93%
Population Pyknosed Nuclei (%) [11]: 22%
Population Tubulin-Different-Phenotype (%) [11]: 10%
Total Cell Count [11]: 331
Population Apoptotic (%) [12]: 71%
Population Fragmented Nuclei (%) [12]: 21%
Population Healthy Nuclei (%) [12]: 60%
Population Hoechst High Intensity Objects (%) [12]: 5%
Population Membrane Permeable-Phenotype (%) [12]: 30%
Population Mitochondria Different-Phenotype (%) [12]: 35%
Population Mitotic Cells (%) [12]: 28%
Population Normal (%) [12]: 94%
Population Pyknosed Nuclei (%) [12]: 18%
Population Tubulin-Different-Phenotype (%) [12]: 23%
Total Cell Count [12]: 120

OCCCNc1cc(-c2ccnc(Nc3cccc(Cl)c3)n2)ccn1
Population Apoptotic (%) [1]: 88%
Population Fragmented Nuclei (%) [1]: 38%
Population Healthy Nuclei (%) [1]: 52%
Population Hoechst High Intensity Objects (%) [1]: 3%
Population Membrane Permeable-Phenotype (%) [1]: 8%
Population Mitochondria Different-Phenotype (%) [1]: 4%
Population Mitotic Cells (%) [1]: 11%
Population Normal (%) [1]: 97%
Population Pyknosed Nuclei (%) [1]: 9%
Population Tubulin-Different-Phenotype (%) [1]: 4%
Total Cell Count [1]: 200
Population Apoptotic (%) [2]: 80%
Population Fragmented Nuclei (%) [2]: 27%
Population Healthy Nuclei (%) [2]: 51%
Population Hoechst High Intensity Objects (%) [2]: 5%
Population Membrane Permeable-Phenotype (%) [2]: 10%
Population Mitochondria Different-Phenotype (%) [2]: 18%
Population Mitotic Cells (%) [2]: 20%
Population Normal (%) [2]: 94%
Population Pyknosed Nuclei (%) [2]: 20%
Population Tubulin-Different-Phenotype (%) [2]: 5%
Total Cell Count [2]: 76
Population Apoptotic (%) [3]: 85%
Population Fragmented Nuclei (%) [3]: 37%
Population Healthy Nuclei (%) [3]: 56%
Population Hoechst High Intensity Objects (%) [3]: 4%
Population Membrane Permeable-Phenotype (%) [3]: 46%
Population Mitochondria Different-Phenotype (%) [3]: 36%
Population Mitotic Cells (%) [3]: 14%
Population Normal (%) [3]: 95%
Population Pyknosed Nuclei (%) [3]: 6%
Population Tubulin-Different-Phenotype (%) [3]: 46%
Total Cell Count [3]: 237
Population Apoptotic (%) [4]: 91%
Population Fragmented Nuclei (%) [4]: 24%
Population Healthy Nuclei (%) [4]: 64%
Population Hoechst High Intensity Objects (%) [4]: 10%
Population Membrane Permeable-Phenotype (%) [4]: 47%
Population Mitochondria Different-Phenotype (%) [4]: 51%
Population Mitotic Cells (%) [4]: 8%
Population Normal (%) [4]: 89%
Population Pyknosed Nuclei (%) [4]: 11%
Population Tubulin-Different-Phenotype (%) [4]: 61%
Total Cell Count [4]: 118
Population Apoptotic (%) [5]: 96%
Population Fragmented Nuclei (%) [5]: 43%
Population Healthy Nuclei (%) [5]: 43%
Population Hoechst High Intensity Objects (%) [5]: 7%
Population Membrane Permeable-Phenotype (%) [5]: 10%
Population Mitochondria Different-Phenotype (%) [5]: 10%
Population Mitotic Cells (%) [5]: 4%
Population Normal (%) [5]: 92%
Population Pyknosed Nuclei (%) [5]: 13%
Population Tubulin-Different-Phenotype (%) [5]: 6%
Total Cell Count [5]: 200
Population Apoptotic (%) [6]: 94%
Population Fragmented Nuclei (%) [6]: 40%
Population Healthy Nuclei (%) [6]: 33%
Population Membrane Permeable-Phenotype (%) [6]: 16%
Population Mitochondria Different-Phenotype (%) [6]: 25%
Population Mitotic Cells (%) [6]: 5%
Population Pyknosed Nuclei (%) [6]: 25%
Population Tubulin-Different-Phenotype (%) [6]: 16%
Total Cell Count [6]: 77
Population Apoptotic (%) [7]: 88%
Population Fragmented Nuclei (%) [7]: 37%
Population Healthy Nuclei (%) [7]: 50%
Population Hoechst High Intensity Objects (%) [7]: 11%
Population Membrane Permeable-Phenotype (%) [7]: 34%
Population Mitochondria Different-Phenotype (%) [7]: 40%
Population Mitotic Cells (%) [7]: 12%
Population Normal (%) [7]: 88%
Population Pyknosed Nuclei (%) [7]: 12%
Population Tubulin-Different-Phenotype (%) [7]: 37%
Total Cell Count [7]: 229
Population Apoptotic (%) [8]: 95%
Population Fragmented Nuclei (%) [8]: 30%
Population Healthy Nuclei (%) [8]: 49%
Population Hoechst High Intensity Objects (%) [8]: 12%
Population Membrane Permeable-Phenotype (%) [8]: 43%
Population Mitochondria Different-Phenotype (%) [8]: 54%
Population Mitotic Cells (%) [8]: 4%
Population Normal (%) [8]: 87%
Population Pyknosed Nuclei (%) [8]: 20%
Population Tubulin-Different-Phenotype (%) [8]: 61%
Total Cell Count [8]: 128
Population Apoptotic (%) [9]: 95%
Population Fragmented Nuclei (%) [9]: 56%
Population Healthy Nuclei (%) [9]: 22%
Population Hoechst High Intensity Objects (%) [9]: 16%
Population Membrane Permeable-Phenotype (%) [9]: 30%
Population Mitochondria Different-Phenotype (%) [9]: 14%
Population Mitotic Cells (%) [9]: 4%
Population Normal (%) [9]: 83%
Population Pyknosed Nuclei (%) [9]: 21%
Population Tubulin-Different-Phenotype (%) [9]: 26%
Total Cell Count [9]: 227
Population Apoptotic (%) [10]: 100%
Population Fragmented Nuclei (%) [10]: 59%
Population Healthy Nuclei (%) [10]: 11%
Population Hoechst High Intensity Objects (%) [10]: 12%
Population Mitochondria Different-Phenotype (%) [10]: 20%
Population Mitotic Cells (%) [10]: 0%
Population Normal (%) [10]: 87%
Population Pyknosed Nuclei (%) [10]: 28%
Population Tubulin-Different-Phenotype (%) [10]: 10%
Total Cell Count [10]: 99
Population Apoptotic (%) [11]: 94%
Population Fragmented Nuclei (%) [11]: 47%
Population Healthy Nuclei (%) [11]: 31%
Population Hoechst High Intensity Objects (%) [11]: 21%
Population Membrane Permeable-Phenotype (%) [11]: 43%
Population Mitochondria Different-Phenotype (%) [11]: 45%
Population Mitotic Cells (%) [11]: 5%
Population Normal (%) [11]: 78%
Population Pyknosed Nuclei (%) [11]: 21%
Population Tubulin-Different-Phenotype (%) [11]: 45%
Total Cell Count [11]: 223
Population Apoptotic (%) [12]: 96%
Population Fragmented Nuclei (%) [12]: 50%
Population Healthy Nuclei (%) [12]: 25%
Population Hoechst High Intensity Objects (%) [12]: 23%
Population Membrane Permeable-Phenotype (%) [12]: 65%
Population Mitochondria Different-Phenotype (%) [12]: 34%
Population Mitotic Cells (%) [12]: 4%
Population Normal (%) [12]: 76%
Population Pyknosed Nuclei (%) [12]: 24%
Population Tubulin-Different-Phenotype (%) [12]: 65%
Total Cell Count [12]: 134
